These results are taken from ChEMBL document CHEMBL2429859, “Inhibiting aberrant signal transducer and activator of transcription protein activation with tetrapodal, small molecule Src homology 2 domain binders: promising agents against multiple myeloma” (J Med Chem, 2013).

The target of series [1] is T1, Tyrosine-protein kinase JAK3 (Homo sapiens) (UniProt P52333).
T1 sequence (whole entry): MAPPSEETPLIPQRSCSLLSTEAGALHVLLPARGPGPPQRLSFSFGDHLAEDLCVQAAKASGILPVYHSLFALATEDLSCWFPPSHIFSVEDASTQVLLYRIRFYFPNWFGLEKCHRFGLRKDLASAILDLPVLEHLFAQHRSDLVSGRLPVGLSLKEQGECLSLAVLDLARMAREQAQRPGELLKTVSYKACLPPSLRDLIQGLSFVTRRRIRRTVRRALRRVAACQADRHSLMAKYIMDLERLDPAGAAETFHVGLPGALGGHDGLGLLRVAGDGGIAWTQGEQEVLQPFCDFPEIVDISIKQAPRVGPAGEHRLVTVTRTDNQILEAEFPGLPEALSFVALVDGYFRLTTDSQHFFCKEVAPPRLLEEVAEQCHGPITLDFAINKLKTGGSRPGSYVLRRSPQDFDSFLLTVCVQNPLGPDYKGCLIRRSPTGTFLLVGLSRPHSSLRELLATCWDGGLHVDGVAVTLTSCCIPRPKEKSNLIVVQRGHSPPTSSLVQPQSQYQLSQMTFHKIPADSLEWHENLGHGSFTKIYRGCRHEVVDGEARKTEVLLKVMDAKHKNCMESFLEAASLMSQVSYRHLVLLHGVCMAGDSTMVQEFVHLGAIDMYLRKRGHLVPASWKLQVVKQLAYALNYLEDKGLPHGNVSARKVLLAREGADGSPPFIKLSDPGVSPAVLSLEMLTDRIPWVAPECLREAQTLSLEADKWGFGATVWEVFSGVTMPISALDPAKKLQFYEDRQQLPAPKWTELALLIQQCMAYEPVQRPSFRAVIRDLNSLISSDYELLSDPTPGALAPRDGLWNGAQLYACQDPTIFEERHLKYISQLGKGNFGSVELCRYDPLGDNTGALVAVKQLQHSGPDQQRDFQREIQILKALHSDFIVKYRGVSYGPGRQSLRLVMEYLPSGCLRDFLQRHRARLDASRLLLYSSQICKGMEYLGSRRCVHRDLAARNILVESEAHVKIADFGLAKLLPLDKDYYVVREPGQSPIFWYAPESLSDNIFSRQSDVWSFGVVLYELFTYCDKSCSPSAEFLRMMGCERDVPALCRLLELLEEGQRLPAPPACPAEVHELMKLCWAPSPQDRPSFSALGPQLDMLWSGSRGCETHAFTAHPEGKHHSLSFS
The experiment in a line: Inhibition of JAK3 JH1 domain (unknown origin) assessed as residual activity at 5 uM relative to control. The method in brief:
(§1)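 Kinase profiling used a KinomeScan at 5 µM across 132 kinases, including 37 with SH2 domains.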

The subject of series [2] is RPMI-8226. The experiment in a line: Induction of apoptosis in human RPMI8226 cells assessed as transformation of early apoptotic cells to late apoptotic cells measured at 48 hrs by annexin V/propidium iodide staining-based flow cytometric analysis. Type of series: functional, cell-based. The method in brief: (§2)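 Apoptosis was measured by flow cytometry of Annexin V and propidium iodide staining. Viable, early apoptotic and late apoptotic cells were scored by quadrant, with time points at 24 and 48 h.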

In series [3] the test system is XG6. Description: Cytotoxicity against human XG6 cells assessed as inhibition of cell viability after 72 hrs by MTT assay. Type of series: functional, cell-based. The method in brief:
(§3)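 Myeloma lines were seeded at 1-3 x 10^4 cells per well onto compound or vehicle, in triplicate, and cultured 72 h at 37 °C in 5% CO2. Viability was measured colorimetrically by MTT assay relative to DMSO control. EC50 was fitted to a standard dose-response curve where applicable.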

The subject of series [4] is JJN-3. The experiment in a line: Cytotoxicity against human JJN-3 cells assessed as inhibition of cell viability after 72 hrs by MTT assay. The class given is functional, cell-based. The method in brief: as §3
On the technique in general: Tetrazolium dyes change colour on reduction, which living cells bring about.

Series [5] concerns the target T2, Signal transducer and activator of transcription 3 (Homo sapiens, UniProt P40763). Description: Inhibition of Stat3 in human JJN-3 cells assessed as downregulation of survivin protein expression. The class given is cell-based. Summed up: (§4)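 Treated cells were washed in cold PBS and lysed 30 min on ice in Tris-HCl pH 7.4/NaCl/EDTA/1% NP-40 with PMSF, vanadate and protease inhibitors. Lysates were Bradford-normalized, and 10-30 µg protein was run on 7-10% SDS-PAGE and transferred to PVDF. Blots were blocked in 5% BSA/TBST, probed overnight at 4 °C, then with HRP secondary, and detected by ECL.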

Series [6] addresses Tyrosine-protein kinase JAK1 (Homo sapiens) (UniProt P23458). The experiment in a line: Inhibition of JAK1 (unknown origin) assessed as residual activity at 5 uM relative to control. The method in brief: as §1
In a further series the test system is OCI-AML2. The experiment in a line: Cytotoxicity against human OCI-AML2 cells assessed as cell viability after 72 hrs by MTS assay. Type of series: functional, cell-based. The following applies: OCI-AML2, 72 h. The method in brief: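 Cells were seeded at 1-3 x 10^4 per well into wells already holding compound or vehicle, in triplicate. Incubation was 72 h at 37 °C in 5% CO2. Viability was read by MTS colorimetry relative to DMSO control, and EC50 was fitted to a standard dose-response curve where applicable.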

Series [7] concerns the target T2, Signal transducer and activator of transcription 3. Description: Inhibition of Stat3 in human JJN-3 cells assessed as downregulation of c-Myc protein expression after 6 hrs by Western blot analysis. The class given is cell-based. Summed up: as §4
(In general: Immunoblotting shows a protein as a band on a membrane.)

In series [8] the test system is RPMI-8226. The experiment in a line: Induction of apoptosis in human RPMI8226 cells assessed as transformation of viable cells to early apoptotic cells measured at 24 hrs by annexin V/propidium iodide staining-based flow cytometric analysis. The class given is functional, cell-based. Summed up: as §2
In general terms: In flow cytometry, cells or beads pass a laser one at a time.

Series [9] has as its system XG6. Description: Induction of apoptosis in human XG6 cells at 10 to 20 uM by annexin V/propidium iodide staining-based flow cytometric analysis. Type of series: functional, cell-based. Summed up: as §2
Series [10] can be described thus: Cytotoxicity against CD138-negative BMNC isolated from multiple myeloma patient assessed as cell viability at > 20 uM. The following applies: human. Summed up:
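Bone marrow mononuclear cells were isolated by Ficoll-Paque separation from 6 myeloma patient aspirates, cultured, and treated with compound. Cells were stained for CD138 and Annexin V, and the decrease in CD138+ (myeloma) and CD138- (non-myeloma) populations was reported.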

Series [11] has as its system JJN-3. Description: Induction of apoptosis in human JJN-3 cells assessed as induction of PARP cleavage at 10 to 30 uM by Western blot analysis. Type of series: functional, cell-based. Summed up:
as §4

Series [12] has as its system RPMI-8226. The experiment in a line: Cytotoxicity against human RPMI8226 cells assessed as inhibition of cell viability after 72 hrs by MTT assay. The class given is functional, cell-based. Summed up:
as §3

Series [13] has as its target T2, Signal transducer and activator of transcription 3. The experiment in a line: Inhibition of Stat3 in human JJN-3 cells assessed as downregulation of BCL-xL protein expression. Type of series: cell-based. Summed up: as §4
The target is the same in series [14]. The experiment in a line: Inhibition of Stat3 phosphorylation in human JJN-3 cells after 6 hrs by Western blot analysis. Type of series: cell-based. Summed up: as §4
For the next series, the system named is XG7. The experiment in a line: Cytotoxicity against human XG7 cells assessed as inhibition of cell viability after 72 hrs by MTT assay. Type of series: functional, cell-based. The method in brief:
as §3

In series [15] the target is T2, Signal transducer and activator of transcription 3. The experiment in a line: Inhibition of Stat3-mediated luciferase expression in human 8226 cells at 7.5 to 15 uM after 6 hrs relative to control. Type of series: cell-based. Summed up: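 Myeloma cells stably carried a Stat3-driven firefly luciferase reporter (puromycin-selected) and a CMV-driven Renilla luciferase internal control (hygromycin-selected), each selected for 2 weeks. After drug treatment, dual luciferase activity was read as relative luciferase units, firefly/Renilla.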

In series [16] the test system is RPMI-8226. The experiment in a line: Cytotoxicity against human RPMI8226 cells assessed as cell viability at 7.5 uM after 72 hrs by MTT assay. The class given is functional, cell-based. The method in brief: as §3
Series [17] has as its system XG6. Description: Induction of apoptosis in human XG6 cells at 10 to 15 uM by annexin V/propidium iodide staining-based flow cytometric analysis. Type of series: functional, cell-based. The method in brief: as §2

Structures are written as SMILES. Activity calls are given as the source filed them. No cut-off for these calls is given here.

T2 sequence (P40763 whole entry): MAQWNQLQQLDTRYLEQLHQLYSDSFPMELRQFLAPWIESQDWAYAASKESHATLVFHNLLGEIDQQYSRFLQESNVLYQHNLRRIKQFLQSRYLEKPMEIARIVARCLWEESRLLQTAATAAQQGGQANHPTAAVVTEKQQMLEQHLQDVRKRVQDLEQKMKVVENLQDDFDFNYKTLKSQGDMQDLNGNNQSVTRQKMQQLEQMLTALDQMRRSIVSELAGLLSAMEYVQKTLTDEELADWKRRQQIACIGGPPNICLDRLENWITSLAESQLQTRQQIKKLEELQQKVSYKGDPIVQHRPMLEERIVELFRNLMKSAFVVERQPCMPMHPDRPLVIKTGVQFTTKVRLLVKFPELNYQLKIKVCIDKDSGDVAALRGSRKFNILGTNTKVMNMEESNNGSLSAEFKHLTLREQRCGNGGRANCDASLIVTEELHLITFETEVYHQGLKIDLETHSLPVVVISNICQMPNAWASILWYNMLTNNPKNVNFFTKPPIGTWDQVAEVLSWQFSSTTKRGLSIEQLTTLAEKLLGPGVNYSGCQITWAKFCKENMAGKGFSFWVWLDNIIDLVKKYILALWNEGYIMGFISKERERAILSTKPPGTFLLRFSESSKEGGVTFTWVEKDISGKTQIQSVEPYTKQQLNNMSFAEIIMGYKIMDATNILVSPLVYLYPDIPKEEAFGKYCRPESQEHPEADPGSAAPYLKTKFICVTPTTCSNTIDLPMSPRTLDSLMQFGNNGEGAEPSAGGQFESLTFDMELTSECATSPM
Chain of Tyrosine-protein kinase JAK1 (Homo sapiens) (P23458 whole entry): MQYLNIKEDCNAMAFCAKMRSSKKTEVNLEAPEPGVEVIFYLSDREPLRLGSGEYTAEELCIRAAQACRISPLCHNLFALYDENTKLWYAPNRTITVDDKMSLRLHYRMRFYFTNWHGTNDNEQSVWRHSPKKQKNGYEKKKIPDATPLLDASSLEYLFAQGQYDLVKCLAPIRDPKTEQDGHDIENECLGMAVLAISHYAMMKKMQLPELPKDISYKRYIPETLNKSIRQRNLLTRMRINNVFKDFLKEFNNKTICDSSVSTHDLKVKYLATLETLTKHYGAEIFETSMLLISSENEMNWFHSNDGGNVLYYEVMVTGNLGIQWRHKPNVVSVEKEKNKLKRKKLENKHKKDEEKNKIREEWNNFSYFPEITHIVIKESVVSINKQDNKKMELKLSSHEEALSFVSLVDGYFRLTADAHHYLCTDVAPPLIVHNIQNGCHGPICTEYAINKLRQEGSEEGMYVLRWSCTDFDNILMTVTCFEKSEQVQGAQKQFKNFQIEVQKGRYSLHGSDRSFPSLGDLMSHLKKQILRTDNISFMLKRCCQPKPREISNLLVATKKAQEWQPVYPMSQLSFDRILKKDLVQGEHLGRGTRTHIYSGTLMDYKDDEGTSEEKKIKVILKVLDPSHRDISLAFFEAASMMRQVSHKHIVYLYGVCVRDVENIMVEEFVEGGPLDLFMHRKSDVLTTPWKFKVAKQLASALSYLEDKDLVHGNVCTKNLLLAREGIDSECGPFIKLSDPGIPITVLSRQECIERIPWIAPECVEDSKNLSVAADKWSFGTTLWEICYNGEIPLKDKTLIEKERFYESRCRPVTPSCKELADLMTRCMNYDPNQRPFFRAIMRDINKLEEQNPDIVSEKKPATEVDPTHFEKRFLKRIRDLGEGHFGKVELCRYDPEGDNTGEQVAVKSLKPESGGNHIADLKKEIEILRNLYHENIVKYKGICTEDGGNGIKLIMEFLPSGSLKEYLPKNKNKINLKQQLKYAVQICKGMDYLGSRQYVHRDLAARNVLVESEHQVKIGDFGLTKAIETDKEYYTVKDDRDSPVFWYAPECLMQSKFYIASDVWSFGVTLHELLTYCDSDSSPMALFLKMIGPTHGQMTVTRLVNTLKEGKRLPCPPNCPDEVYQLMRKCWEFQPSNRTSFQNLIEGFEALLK

In general, inhibition refers to how much of the control response was suppressed. What is called IC50 is the concentration at which inhibition is half-maximal. Take `Cc1ccc(S(=O)(=O)N(CC(=O)N(Cc2ccc(C3CCCCC3)cc2)c2ccc(C(=O)O)c(O)c2)Cc2ccccc2C(F)(F)F)cc1`: the Activity in series [1] is 84%; with RPMI-8226 [2], “Dose-dependent effect”; in [6], 84%; with RPMI-8226 [8] it was “Dose-dependent effect”; in series [10], “Non-toxic”. The inhibition entry (with XG6 [3]; with JJN-3 [4]; in [7]; in the series on RPMI-8226 [12]; in series [14]; in the series on XG7) was “Dose-dependent effect” in each case. The inhibition result in [5] and in series [13] was “inactive” in each case. Further, in the series with OCI-AML2, the IC50 was 12 µM. The outcome in the series with XG6 [9] and in the series on JJN-3 [11] was Active.

For `O=C(O)c1ccc(N(Cc2ccc(C3CCCCC3)cc2)C(=O)CN(Cc2ccccc2C(F)(F)F)S(=O)(=O)c2c(F)c(F)c(F)c(F)c2F)cc1O`, the inhibition in series [15] is 50%; in the series with XG6 [3], “Dose-dependent effect”; in the series with JJN-3 [4] it was “Dose-dependent effect”; in series [7], “Dose-dependent effect”; with RPMI-8226 [12] it was “Dose-dependent effect”; in [14], “Dose-dependent effect”. Moreover, the inhibition entry in the series on XG7 is “Dose-dependent effect”. Besides, the result with RPMI-8226 [16] and with XG6 [17] was Active. Besides, the Activity result in the series with RPMI-8226 [2] and in the series on RPMI-8226 [8] was “Dose-dependent effect” throughout. In addition, the inhibition result in series [5] and in series [13] was “inactive” in each case. Also, the IC50 in the series on OCI-AML2 was 4.6 µM.
